Columns and labels:
[1] = Antitumor activity against mouse Ridgway osteogenic sarcoma allografted in AKR mouse assessed as tumor growth inhibition at 0.10 mg/kg, ip administered daily for 8 to 10 days compound treatment commenced 8 days after tumor implantation; type: functional; conditions: route intraperitoneal, read-out: TGI
[2] = Antitumor activity against mouse Ridgway osteogenic sarcoma allografted in AKR mouse assessed as tumor growth inhibition at 0.40 mg/kg, ip administered daily for 8 to 10 days compound treatment commenced 8 days after tumor implantation; type: functional; conditions: route intraperitoneal, read-out: TGI
Mus musculus [3] = test: Toxicity in CD2F1 mouse allografted with mouse P388/S cells at 3.00 mg/kg, ip administered on days 1, 5 and 9; type: organism-based; design: dose 3 mg/kg, route intraperitoneal; conditions: in vivo
P388/VCR [4] = test: Antitumor activity against mouse P388/VCR cells allografted in CD2F1 mouse assessed as increase in host lifespan at 1.08 mg/kg, ip administered on days 1, 5 and 9; type: functional; conditions: route intraperitoneal
In short: (§1)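 Groups of eight male CD2F1 mice bearing P388 leukemia, run at NCI. Sulfate salts given ip on days 1, 5 and 9. Read-out is percent increase in lifespan.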

P388/S [5] = test: Antitumor activity against mouse P388/S cells allografted in CD2F1 mouse assessed as increase in host lifespan at 1.08 mg/kg, ip administered on days 1, 5 and 9; type: functional; conditions: route intraperitoneal; in short: as §1
[6] = Antitumor activity against mouse P1534 cells allografted in DBA2 mouse assessed as tumor growth inhibition at 0.30 mg/kg, ip administered daily for 8 to 10 days; type: functional; conditions: route intraperitoneal, read-out: TGI
In short: (§2)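 P1534(J) leukemia implanted sc in DBA2 mice; sulfate salts dosed ip daily for 8–10 days. Growth inhibition scored –, 0–25%; +, 26–50%; ++, 51–75%; +++, 76–100%; T, lethal to ≥5 of 10 animals per group. Average of one or more tests.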

B16 [7] = test: Antitumor activity against mouse B16 cells allografted in C57BL/6 mouse assessed as prolongation of host survival at 0.60 mg/kg, ip administered on days 1,5 and 9; type: functional; conditions: route intraperitoneal
In short: (§3)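 B16 melanoma cells (10⁶ inoculum) implanted ip in C57BL/6 mice; groups of 10. Sulfate salts unless noted, given ip on days 1, 5 and 9. Single test. Survival prolongation is expressed as percent versus controls, with survivors counted on day 60. Toxic means deaths of ≥5 of 10 animals before the first control death.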

Mus musculus [8] = test: Toxicity in mouse assessed as body weight at 0.5 mg/kg, ip administered twice per week for 4 weeks, then three doses per week for 3 weeks and finally six doses per week for 2 weeks measured during 9-weeks (reference value: 18.5 +/- 0.5 gms); type: organism-based; design: dose 0.5 mg/kg, route intraperitoneal; conditions: in vivo, 1512 h
[9] = Antitumor activity against mouse P388/VCR/I/63 cells allografted in Dublin-CDF1 mouse assessed as day of host death at 2.0 mg/kg, ip administered on days 1, 5 and 9 (reference value: 10 days); type: functional; conditions: route intraperitoneal
[10] = Antitumor activity against mouse Ridgway osteogenic sarcoma allografted in AKR mouse assessed as tumor growth inhibition at 0.05 mg/kg, ip administered daily for 8 to 10 days compound treatment commenced 8 days after tumor implantation; type: functional; conditions: route intraperitoneal, read-out: TGI
P388/VCR [11] = test: Antitumor activity against mouse P388/VCR cells allografted in B6D2F1 mouse assessed as increase in host lifespan at 0.60 mg/kg, ip administered on days 1, 5 and 9; type: functional; conditions: dose 0.6 mg/kg; route intraperitoneal
In short: (§4)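 P388/VCR leukemia in groups of 10 B6D2F1 mice, run at Lilly using the cell strain received from NCI. Sulfate salts given ip on days 1, 5 and 9. Read-out is percent increase in lifespan.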

Mus musculus [12] = test: Toxicity in C3H mouse allografted with mouse Gardner lymphosarcoma assessed as lethality at 0.5 mg/kg, ip administered daily for 8 to 10 days; type: organism-based; design: dose 0.5 mg/kg, route intraperitoneal; conditions: in vivo
In short: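 Tumor-bearing mice given sulfate salts ip daily for 8–10 days; values are the average of one or more tests. Toxic means lethal to ≥5 of 10 animals per group.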

Mus musculus [13] = test: Toxicity in DBA2 mouse allografted with mouse P1534 cells at 0.40 mg/kg, ip administered daily for 8 to 10 days; type: organism-based; design: dose 0.4 mg/kg, route intraperitoneal; conditions: in vivo, 0.4 mg/kg; in short: as §2
Mus musculus [14] = test: Toxicity in CD2F1 mouse allografted with mouse P388/VCR cells at 3.00 mg/kg, ip administered on days 1, 5 and 9; type: organism-based; design: dose 3 mg/kg, route intraperitoneal; conditions: in vivo
P388/VCR [15] = test: Antitumor activity against mouse P388/VCR cells allografted in B6D2F1 mouse assessed as increase in host lifespan at 0.90 mg/kg, ip administered on days 1, 5 and 9; type: functional; conditions: dose 0.9 mg/kg; route intraperitoneal; in short: as §4
[16] = Antitumor activity against mouse Gardner lymphosarcoma allografted in C3H mouse assessed as tumor growth inhibition at 0.20 mg/kg, ip administered daily for 8 to 10 days; type: functional; conditions: route intraperitoneal, read-out: TGI
In short: (§5)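 Gardner lymphosarcoma in C3H mice; sulfate salts unless noted, given ip daily for 8–10 days, treatment starting 8 days after tumor implantation. Tumor growth inhibition scored as –, 0–25%; +, 26–50%; ++, 51–75%; +++, 76–100%; T, lethal to ≥5 of 10 animals per group. Average of one or more tests.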

P388/VCR [17] = test: Antitumor activity against mouse P388/VCR cells allografted in CD2F1 mouse assessed as increase in host lifespan at 1.80 mg/kg, ip administered on days 1, 5 and 9; type: functional; conditions: dose 1.8 mg/kg; route intraperitoneal
In short: (§6)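 Groups of eight male CD2F1 mice, tested at the NCI. Compounds were given as sulfate salts, dosed in mg/kg ip on days 1, 5 and 9. Activity was read as percent increase in lifespan against the leukemia line.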

[18] = Antitumor activity against mouse Gardner lymphosarcoma allografted in C3H mouse assessed as tumor growth inhibition at 0.10 mg/kg, ip administered daily for 8 to 10 days; type: functional; conditions: route intraperitoneal, read-out: TGI; in short: as §5
[19] = Antitumor activity against mouse Gardner lymphosarcoma allografted in C3H mouse assessed as tumor growth inhibition at 0.30 mg/kg, ip administered daily for 8 to 10 days; type: functional; conditions: route intraperitoneal, read-out: TGI; in short: as §5
P388/S [20] = test: Antitumor activity against mouse P388/S cells allografted in CD2F1 mouse assessed as increase in host lifespan at 1.80 mg/kg, ip administered on days 1, 5 and 9; type: functional; conditions: dose 1.8 mg/kg; route intraperitoneal; in short: as §6
[21] = Antitumor activity against mouse Ridgway osteogenic sarcoma allografted in AKR mouse assessed as tumor growth inhibition at 0.30 mg/kg, ip administered daily for 8 to 10 days compound treatment commenced 8 days after tumor implantation; type: functional; conditions: route intraperitoneal, read-out: TGI
B16 [22] = test: Antitumor activity against mouse B16 cells allografted in C57BL/6 mouse assessed as prolongation of host survival at 0.90 mg/kg, ip administered on days 1,5 and 9; type: functional; conditions: route intraperitoneal; in short: as §3
[23] = Antitumor activity against mouse P1534 cells allografted in DBA2 mouse assessed as tumor growth inhibition at 0.20 mg/kg, ip administered daily for 8 to 10 days; type: functional; conditions: route intraperitoneal, read-out: TGI; in short: as §2
[24] = Antitumor activity against mouse Ridgway osteogenic sarcoma allografted in AKR mouse assessed as tumor growth inhibition at 0.20 mg/kg, ip administered daily for 8 to 10 days compound treatment commenced 8 days after tumor implantation; type: functional; conditions: route intraperitoneal, read-out: TGI
CHO [25] = test: Mitotic arrest in CHO cells assessed as increase in cell accumulation at 0.002 ug/ml; type: functional, Cricetulus griseus
In short: (§7)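 Chinese hamster ovary cells in tissue culture, scored for mitotic arrest as increase in cells in mitotic arrest over control: +++, 40–50%; ++, 15–40%; +, 10–15%; ±, 7–10%; –, 3–7%. Cytotoxicity noted separately.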

[26] = Antitumor activity against mouse P388/VCR/I/63 cells allografted in Dublin-CDF1 mouse assessed as increase in host lifespan at 2.0 mg/kg, ip administered on days 1, 5 and 9; type: functional; conditions: route intraperitoneal
P388/VCR [27] = test: Antitumor activity against mouse P388/VCR cells allografted in CD2F1 mouse assessed as increase in host lifespan at 0.648 mg/kg, ip administered on days 1, 5 and 9; type: functional; conditions: route intraperitoneal; in short: as §1
P388/VCR [28] = test: Antitumor activity against mouse P388/VCR cells allografted in B6D2F1 mouse assessed as increase in host lifespan at 1.20 mg/kg, ip administered on days 1, 5 and 9; type: functional; conditions: dose 1.2 mg/kg; route intraperitoneal; in short: as §4
[29] = Antitumor activity against mouse Gardner lymphosarcoma allografted in C3H mouse assessed as tumor growth inhibition at 0.40 mg/kg, ip administered daily for 8 to 10 days; type: functional; conditions: route intraperitoneal, read-out: TGI; in short: as §5
[30] = Antitumor activity against mouse Gardner lymphosarcoma allografted in C3H mouse assessed as tumor growth inhibition at 0.05 mg/kg, ip administered daily for 8 to 10 days; type: functional; conditions: route intraperitoneal, read-out: TGI; in short: as §5
[31] = Toxicity in iv dosed mouse assessed as lethality; type: organism-based; conditions: in vivo
B16 [32] = test: Antitumor activity against mouse B16 cells allografted in C57BL/6 mouse assessed as prolongation of host survival at 1.20 mg/kg, ip administered on days 1,5 and 9; type: functional; conditions: route intraperitoneal; in short: as §3
CHO [33] = test: Mitotic arrest in CHO cells assessed as increase in cell accumulation at 0.02 ug/ml; type: functional, Cricetulus griseus; in short: as §7
[34] = Antitumor activity against mouse P1534 cells allografted in DBA2 mouse assessed as tumor growth inhibition at 0.25 mg/kg, ip administered daily for 8 to 10 days; type: functional; conditions: route intraperitoneal, read-out: TGI; in short: as §2
P388/S [35] = test: Antitumor activity against mouse P388/S cells allografted in CD2F1 mouse assessed as increase in host lifespan at 0.648 mg/kg, ip administered on days 1, 5 and 9; type: functional; conditions: route intraperitoneal; in short: as §1
Mus musculus [36] = test: Toxicity in mouse assessed as body weight at 0.5 mg/kg, ip administered twice per week for 4 weeks, then three doses per week for 3 weeks and finally six doses per week for 2 weeks measured at week 9 (reference value: 18.5 +/- 0.5 gms); conditions: in vivo

CC[C@]1(O)C[C@@H]2CN(CCc3c([nH]c4ccccc34)[C@@](C(=O)OC)(c3cc4c(cc3OC)N(C)[C@H]3[C@@](O)(C(N)=O)[C@H](O)[C@]5(CC)C=CCN6CC[C@]43[C@@H]65)C2)C1.O=S(=O)(O)O [VINDESINE SULFATE]
inhibition in vivo at 0.1 mg/kg [1]: 0% | inhibition in vivo at 0.4 mg/kg [2]: 76% | Activity (Mus musculus [3]): Toxic | Activity (P388/VCR [4]): 0% | Activity (P388/S [5]): 129% | inhibition in vivo at 0.3 mg/kg [6]: 76% | survival at 0.6 mg/kg (B16 [7]): 117% | Activity (Mus musculus [8]): 34.9 g | Activity [9]: 20 days | inhibition in vivo at 0.05 mg/kg [10]: 0% | Activity (P388/VCR [11]): 0% | Activity (Mus musculus [12]): Toxic | Activity (Mus musculus [13]): Toxic | Activity (Mus musculus [14]): Toxic | Activity (P388/VCR [15]): 5% | inhibition in vivo at 0.2 mg/kg [16]: 76% | Activity (P388/VCR [17]): -8% | inhibition in vivo at 0.1 mg/kg [18]: 51% | inhibition in vivo at 0.3 mg/kg [19]: 76% | Activity (P388/S [20]): 138% | inhibition in vivo at 0.3 mg/kg [21]: 76% | survival at 0.9 mg/kg (B16 [22]): 144% | inhibition in vivo at 0.2 mg/kg [23]: 51% | inhibition in vivo at 0.2 mg/kg [24]: 51% | Activity (CHO [25]): 10% | Activity [26]: 100% | Activity (P388/VCR [27]): 4% | Activity (P388/VCR [28]): 3% | inhibition in vivo at 0.4 mg/kg [29]: 76% | inhibition in vivo at 0.05 mg/kg [30]: 0% | LD50 [31]: 6.3 mg/kg | survival at 1.2 mg/kg (B16 [32]): 155% | Activity (CHO [33]): 15% | inhibition in vivo at 0.25 mg/kg [34]: 76% | Activity (P388/S [35]): 96%

CC[C@]1(O)C[C@H]2CN(CCc3c([nH]c4ccccc34)[C@@](C(=O)OC)(c3cc4c(cc3OC)N(C)[C@H]3[C@@](O)(C(=O)NC)[C@H](O)[C@]5(CC)C=CCN6CC[C@]43[C@@H]65)C2)C1.O=S(=O)(O)O
inhibition in vivo at 0.1 mg/kg [1]: 0% | inhibition in vivo at 0.4 mg/kg [2]: 76% | inhibition in vivo at 0.05 mg/kg [10]: 0% | Activity (Mus musculus [12]): Toxic | inhibition in vivo at 0.2 mg/kg [16]: 76% | inhibition in vivo at 0.1 mg/kg [18]: 0% | inhibition in vivo at 0.3 mg/kg [19]: 76% | inhibition in vivo at 0.3 mg/kg [21]: 76% | inhibition in vivo at 0.2 mg/kg [24]: 51% | Activity (CHO [25]): 3% | inhibition in vivo at 0.4 mg/kg [29]: 76% | inhibition in vivo at 0.05 mg/kg [30]: 0% | Activity (CHO [33]): 15% | inhibition in vivo at 0.25 mg/kg [34]: 76% | Activity (Mus musculus [36]): 24.6 g
